Columns and labels:
[1] = target: Mitogen-activated protein kinase 14 (Homo sapiens, UniProt Q16539); assay: Inhibition of p38alpha
Blood = assay: Inhibition of LPS-stimulated TNFalpha release in human whole blood by ELISA; format: functional, tissue-based
Summary of the method: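 Fresh human whole blood diluted with FBS; compound dilutions added, 15 min preincubation (5% CO2), then LPS stimulation; basal wells received DPBS-gentamicin. […] Tests in duplicate except where otherwise stated.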

Sequence of Mitogen-activated protein kinase 14 (Q16539 whole entry): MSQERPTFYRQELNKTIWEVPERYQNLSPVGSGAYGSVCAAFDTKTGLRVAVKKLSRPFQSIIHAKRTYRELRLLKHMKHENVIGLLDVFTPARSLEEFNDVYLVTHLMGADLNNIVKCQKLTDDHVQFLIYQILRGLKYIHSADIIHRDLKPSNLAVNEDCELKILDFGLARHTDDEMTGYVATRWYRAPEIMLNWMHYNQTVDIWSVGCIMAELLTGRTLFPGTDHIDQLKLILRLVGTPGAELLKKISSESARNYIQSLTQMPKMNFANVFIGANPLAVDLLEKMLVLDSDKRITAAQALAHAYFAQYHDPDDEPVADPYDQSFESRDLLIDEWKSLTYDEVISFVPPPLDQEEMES

IC50 [1] | IC50 (Blood) | Compound
0.184 µM | 4.21 µM | OCCSc1nc(-c2ccc(F)cc2)c(-c2ccncc2)[nH]1
0.003 µM | 0.126 µM | CC(C)Nc1cc(-c2[nH]c(SCC(O)CO)nc2-c2ccc(F)cc2)ccn1 (stereo not given)
0.215 µM | 6.69 µM | OCCCSc1nc(-c2ccc(F)cc2)c(-c2ccncc2)[nH]1
0.003 µM | 0.131 µM | OCC(O)CSc1nc(-c2ccc(F)cc2)c(-c2ccnc(NC3CCOCC3)c2)[nH]1 (stereo not given)
0.018 µM | 0.167 µM | CC(C)C(C)Nc1cc(-c2[nH]c(SC[C@H](O)CO)nc2-c2ccc(F)cc2)ccn1 (stereo not given in full)
0.015 µM | 0.183 µM | CC(C)C(C)Nc1cc(-c2[nH]c(SCC(O)CO)nc2-c2ccc(F)cc2)ccn1 (stereo not given)
0.003 µM | 0.123 µM | CC(C)Nc1cc(-c2[nH]c(SC[C@@H](O)CO)nc2-c2ccc(F)cc2)ccn1
0.041 µM | 0.936 µM | CC(Nc1cc(-c2[nH]c(SCC(O)CO)nc2-c2ccc(F)cc2)ccn1)c1ccccc1 (stereo not given)
 | 2.67 µM | OCC(O)CSc1nc(-c2ccc(F)cc2)c(-c2ccnc(NCc3ccccc3)c2)[nH]1 (stereo not given)
0.012 µM | 0.145 µM | CC(C)C(C)Nc1cc(-c2[nH]c(SCCCO)nc2-c2ccc(F)cc2)ccn1 (stereo not given)
0.01 µM | 0.139 µM | CC(C)C(C)Nc1cc(-c2[nH]c(SC[C@@H](O)CO)nc2-c2ccc(F)cc2)ccn1 (stereo not given in full)
1.22 µM |  | Cn1c(SCC(O)CO)nc(-c2ccc(F)cc2)c1-c1ccncc1 (stereo not given)
 | 0.168 µM | CC(C)CNc1cc(-c2[nH]c(SCC(O)CO)nc2-c2ccc(F)cc2)ccn1 (stereo not given)
 | 0.157 µM | OCCSc1nc(-c2ccc(F)cc2)c(-c2ccnc(N[C@H]3CC[C@H](O)CC3)c2)[nH]1
0.036 µM | 45.5 µM | COC(=O)CSc1nc(-c2ccc(F)cc2)c(-c2ccnc(NC(C)c3ccccc3)c2)[nH]1 (stereo not given)
0.019 µM | 8.94 µM | COC(=O)CSc1nc(-c2ccc(F)cc2)c(-c2ccnc(NC(C)C(C)C)c2)[nH]1 (stereo not given)
0.002 µM | 0.08 µM | OCCSc1nc(-c2ccc(F)cc2)c(-c2ccnc(NC3CCOCC3)c2)[nH]1
 | 19.4 µM | CCOP(=O)(CSc1nc(-c2ccc(F)cc2)c(-c2ccnc(NC(C)c3ccccc3)c2)[nH]1)OCC (stereo not given)
0.158 µM | 31.9 µM | COC(=O)CSc1nc(-c2ccc(F)cc2)c(-c2ccncc2)[nH]1
0.392 µM | 3.38 µM | OCC(O)CSc1nc(-c2ccc(F)cc2)c(-c2ccncc2)[nH]1 (stereo not given)
0.487 µM | 31.9 µM | COC(=O)CCCSc1nc(-c2ccc(F)cc2)c(-c2ccncc2)[nH]1
0.006 µM | 0.18 µM | CC(C)Nc1cc(-c2[nH]c(SC[C@H](O)CO)nc2-c2ccc(F)cc2)ccn1
0.027 µM | 0.777 µM | CCNc1cc(-c2[nH]c(SCC(O)CO)nc2-c2ccc(F)cc2)ccn1 (stereo not given)
0.102 µM | 5.72 µM | CNc1cc(-c2[nH]c(SCC(O)CO)nc2-c2ccc(F)cc2)ccn1 (stereo not given)
0.005 µM | 0.156 µM | CCC(C)Nc1cc(-c2[nH]c(SCC(O)CO)nc2-c2ccc(F)cc2)ccn1 (stereo not given)
2.24 µM | 25.4 µM | CCOC(=O)C(Sc1nc(-c2ccc(F)cc2)c(-c2ccncc2)[nH]1)C(=O)OCC
0.004 µM | 12.8 µM | COC(=O)CSc1nc(-c2ccc(F)cc2)c(-c2ccnc(NC(C)C)c2)[nH]1
0.037 µM | 65.7 µM | CC(Nc1cc(-c2[nH]c(SCC(=O)O)nc2-c2ccc(F)cc2)ccn1)c1ccccc1 (stereo not given)
0.011 µM | 0.037 µM | CC(C)C(C)Nc1cc(-c2[nH]c(SCCO)nc2-c2ccc(F)cc2)ccn1 (stereo not given)

Compound | IC50 [1] | IC50 (Blood)
CSc1nc(-c2ccc(F)cc2)c(-c2ccnc(NC3CCOCC3)c2)[nH]1 |  | 0.201 µM
CC(C)Nc1cc(-c2[nH]c(SCCO)nc2-c2ccc(F)cc2)ccn1 |  | 0.129 µM
